Activity calls are given as the source filed them. No cut-off for these calls is given here.
Legend:
[1] = Selectivity index, ratio of CC50 for human RD cells to EC50 for Enterovirus A71 BrCr infected in human RD cells; assay type: toxicity, cell-based; details: read-out: Ratio CC50/EC50
Summary of the method: (§1)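 RD cells seeded in 96-well plates; next day serial compound dilutions plus virus at low MOI added. Incubation at 37 °C, 5% CO₂ until full CPE in untreated infected controls (3 days). CC50 from uninfected treated cells in the same setup; SI = CC50/EC50.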

[2] = Selectivity index, ratio of CC50 for human MT4 cells to EC50 for HIV-1 NL4.3 infected in human MT4 cells
Enterovirus A71 [3] = test: Antiviral activity against Enterovirus A 71 BrCr infected in human RD cells assessed as reduction in virus-induced cytopathic effect preincubated for 1 day followed by viral infection and measured after 3 days by MTS/PMS method; assay type: functional, organism-based; details: strain BRCR
Summary of the method: as §1, with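 “days). Viability read by MTS/PMS; EC50 as 50% inhibition of virus-induced death from dose-response curves.” for “days).”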

[4] = tested on: Human immunodeficiency virus 1; test: Antiviral activity against HIV1 NL4.3 infected in human MT4 cells assessed as reduction in virus-induced cytopathic effect preincubated for 30 mins followed by viral infection and measured after 5 days by MTS assay; assay type: functional, organism-based; details: Human immunodeficiency virus 1, NL4.3, MT4
[5] = tested on: Human immunodeficiency virus 2; test: Antiviral activity against HIV-2 ROD infected in human MT4 cells assessed as reduction in virus-induced cytopathic effect preincubated for 30 mins followed by viral infection and measured after 5 days by MTS assay; details: Human immunodeficiency virus 2, ISOLATE ROD
[6] = Cytotoxicity against human MT4 cells assessed as reduction in cell viability measured after 5 days by MTS/PES assay; assay type: cell-based
Summary of the method: (§2)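 MT-4 cells (RPMI-1640, 10% FCS, 1% L-glutamine) pre-incubated 30 min at 37 °C with compound, then infected with HIV-1 NL4.3 or HIV-2 ROD according to stock TCID50. After 5 days, CPE scored microscopically and viability read by MTS/PES at A490 to derive EC50; cytotoxicity measured by MTS/PES at 5 days in the same cells. SI = CC50/EC50. Mean ± S.D. of at least 3 experiments.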

[7] = Selectivity index, ratio of CC50 for human MT4 cells to EC50 for HIV1 NL4.3 infected in human MT4 cells; assay type: toxicity, cell-based; details: read-out: Ratio CC50/EC50; summary of the method: as §2
Enterovirus A71 [8] = test: Antiviral activity against Enterovirus A71 genotype B5 TW/70902/08 infected in human RD cells assessed as reduction in virus-induced cell death preincubated for 1 day followed by viral infection and measured after 3 days by […]; assay type: functional; parameters: scale not given: the % may be the effect or the level left
Summary of the method: (§3)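 RD cells were seeded in 96-well plates and infected the next day at low MOI, with serial compound dilutions added at the same time. Plates were incubated at 37 °C, 5% CO2 for 3 days, until untreated infected controls died. Cell death was quantified by MTS/PMS and EC50 calculated from dose-response curves. Values come from more than 2 dose-response curves across more than 1 experiment, with microscopic quality control.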

Enterovirus A71 [9] = test: Antiviral activity against Enterovirus A 71 BrCr infected in human RD cells assessed as reduction in virus-induced cell death preincubated for 1 day followed by viral infection and measured after 3 days by microscopic analysis; assay type: functional, strain BRCR; parameters: scale not given: the % may be the effect or the level left; summary of the method: as §3
Enterovirus A71 [10] = test: Antiviral activity against Enterovirus A 71 BrCr harboring VP1 S184T mutant infected in human RD cells assessed as reduction in virus-induced cytopathic effect preincubated for 1 day followed by viral infection and measured after 3 days by MTS/PMS method; assay type: functional, organism-based, strain BRCR
RD [11] = test: Cytotoxicity against human RD cells assessed as adverse effect on cell; assay type: cell-based
Enterovirus A71 [12] = test: Antiviral activity against Enterovirus A71 genotype C2 H08300 461812 infected in human RD cells assessed as reduction in virus-induced cytopathic effect preincubated for 1 day followed by viral infection and measured after 3 days by MTS/PMS method; assay type: functional, organism-based; details: Enterovirus A, genotype C2 H08300 461812, RD; summary of the method: as §1
Enterovirus A71 [13] = test: Antiviral activity against Enterovirus A 71 BrCr harboring VP1 P246S mutant infected in human RD cells assessed as reduction in virus-induced cytopathic effect preincubated for 1 day followed by viral infection and measured after 3 days by MTS/PMS method; assay type: functional, organism-based, strain BRCR
RD [14] = test: Cytotoxicity against human RD cells assessed as induction of cell morphological changes; assay type: cell-based
Enterovirus A71 [15] = test: Antiviral activity against Enterovirus A71 genotype C2 H08300 461812 infected in human RD cells assessed as reduction in virus-induced cell death preincubated for 1 day followed by viral infection and measured after 3 days by microscopic analysis; assay type: functional; parameters: scale not given: the % may be the effect or the level left; summary of the method: as §3
Enterovirus A71 [16] = test: Antiviral activity against Enterovirus A71 genotype B2 11316 infected in human RD cells assessed as reduction in virus-induced cell death preincubated for 1 day followed by viral infection and measured after 3 days by microscopic analysis; assay type: functional; parameters: scale not given: the % may be the effect or the level left; summary of the method: as §3
Enterovirus A71 [17] = test: Antiviral activity against Enterovirus A71 genotype C4 TW/1956/05 infected in human RD cells assessed as reduction in virus-induced cell death preincubated for 1 day followed by viral infection and measured after 3 days by microscopic analysis; assay type: functional; parameters: scale not given: the % may be the effect or the level left; summary of the method: as §3
Enterovirus A71 [18] = test: Antiviral activity against Enterovirus A71 genotype B2 11316 infected in human RD cells assessed as reduction in virus-induced cytopathic effect preincubated for 1 day followed by viral infection and measured after 3 days by MTS/PMS method; assay type: functional, organism-based; details: Enterovirus A, genotype B2 11316, RD; summary of the method: as §1
Enterovirus A71 [19] = test: Antiviral activity against Enterovirus A 71 BrCr harboring VP1 S184T/P246S mutant infected in human RD cells assessed as reduction in virus-induced cytopathic effect preincubated for 1 day followed by viral infection and measured after 3 days by MTS/PMS method; assay type: functional, organism-based, strain BRCR
Enterovirus A71 [20] = test: Antiviral activity against Enterovirus A71 genotype B5 TW/70902/08 infected in human RD cells assessed as reduction in virus-induced cytopathic effect preincubated for 1 day followed by viral infection and measured after 3 days by MTS/PMS method; assay type: functional, organism-based; details: Enterovirus A, genotype B5 TW/70902/08, RD; summary of the method: as §1
Enterovirus A71 [21] = test: Antiviral activity against Enterovirus A71 genotype C4 TW/1956/05 infected in human RD cells assessed as reduction in virus-induced cytopathic effect preincubated for 1 day followed by viral infection and measured after 3 days by MTS/PMS method; assay type: functional, organism-based; details: Enterovirus A, genotype C4 TW/1956/05, RD; summary of the method: as §1
[22] = target: Envelope glycoprotein gp160 (Human immunodeficiency virus 1, UniProt Q6QLK5); test: (§4) Inhibition of biotinylated-heparin binding to recombinant HIV1 3B gp120 by SPR analysis
Summary of the method: (§5)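 SPR at 25 °C in PBS with 5% DMSO, 0.005% Tween20, pH 7.4. Minimally biotinylated heparin captured (880 RU) on streptavidin chip. Recombinant HIV-1 IIIB gp120 (10 nM) alone or premixed with a compound concentration range injected 2 min at 10 μl/min; regenerated with 1 M NaCl/10 mM NaOH. Double-referenced; RU converted to % inhibition vs gp120 alone; nonlinear fit, three experiments.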

[23] = target: Envelope glycoprotein gp160 (Human immunodeficiency virus 1) (UniProt Q6QLK5); test: as §4; summary of the method: as §5
[24] = tested on: Human immunodeficiency virus 1; test: Antiviral activity against HIV1 3B infected in human MT4 cells assessed as reduction in p24 production at 20 uM incubated for 1 hr prior to viral infection followed by compound washout and measured 8 hrs post-infection by ELISA; assay type: functional, organism-based
HeLa = test: Binding affinity to capsid protein VP1 five fold axis in Enterovirus A71 genotype B2 11316 infected in human HeLa cells at 20 uM measured after 1 hr by cryo-electron microscopic analysis; assay type: cell-based
[25] = target: Envelope glycoprotein gp160 (Human immunodeficiency virus 1) (UniProt Q6QLK5); test: Binding affinity to recombinant HIV1 3B gp120 by SPR analysis
[26] = tested on: Human immunodeficiency virus 1; test: Antiviral activity against HIV1 3B infected in human MT4 cells assessed as reduction in p24 production at 20 uM administered at onset of infection measured 8 hrs post-infection by ELISA; assay type: functional, organism-based

Envelope glycoprotein gp160 (Human immunodeficiency virus 1), sequence (Q6QLK5 1-814): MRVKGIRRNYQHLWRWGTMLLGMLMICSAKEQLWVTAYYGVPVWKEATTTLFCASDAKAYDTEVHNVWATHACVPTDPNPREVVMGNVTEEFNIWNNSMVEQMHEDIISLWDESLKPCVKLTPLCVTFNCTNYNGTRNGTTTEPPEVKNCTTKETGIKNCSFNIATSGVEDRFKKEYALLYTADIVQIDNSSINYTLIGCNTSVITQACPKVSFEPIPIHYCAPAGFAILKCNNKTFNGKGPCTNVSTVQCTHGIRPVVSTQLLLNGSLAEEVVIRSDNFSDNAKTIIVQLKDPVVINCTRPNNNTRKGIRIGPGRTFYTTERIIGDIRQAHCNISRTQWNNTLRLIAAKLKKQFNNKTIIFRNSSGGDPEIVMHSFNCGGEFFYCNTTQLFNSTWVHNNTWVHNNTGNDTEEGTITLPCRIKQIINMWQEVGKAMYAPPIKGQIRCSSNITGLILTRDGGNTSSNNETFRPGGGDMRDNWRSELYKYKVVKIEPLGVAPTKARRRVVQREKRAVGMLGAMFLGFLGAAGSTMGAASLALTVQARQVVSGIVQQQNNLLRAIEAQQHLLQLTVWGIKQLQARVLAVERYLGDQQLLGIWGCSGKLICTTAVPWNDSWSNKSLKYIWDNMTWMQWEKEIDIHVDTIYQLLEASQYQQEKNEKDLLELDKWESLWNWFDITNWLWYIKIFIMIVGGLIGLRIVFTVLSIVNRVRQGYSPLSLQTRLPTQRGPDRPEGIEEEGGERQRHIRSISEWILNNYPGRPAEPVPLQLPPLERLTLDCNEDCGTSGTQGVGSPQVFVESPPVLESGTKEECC
Envelope glycoprotein gp160, sequence (Q6QLK5 whole entry): as the sequence (Q6QLK5 1-814) above

| Structure (SMILES) | selectivity ratio [2] | EC50 (Enterovirus A71 [3]) [nM] | EC90 (Enterovirus A71 [3]) [nM] | EC50 [4] [nM] | EC50 [5] [nM] | CC50 at 120 h [6] [nM] | selectivity ratio [7] | further results |
| --- | --- | --- | --- | --- | --- | --- | --- | --- |
| O=C(CCOCC(COCCC(=O)NC(Cc1c(-c2ccc(C(=O)O)cc2)[nH]c2ccccc12)C(=O)O)(COCCC(=O)NC(Cc1c(-c2ccc(C(=O)O)cc2)[nH]c2ccccc12)C(=O)O)COCCC(=O)NC(Cc1c(-c2ccc(C(=O)O)cc2)[nH]c2ccccc12)C(=O)O)NC(Cc1c(-c2ccc(C(=O)O)cc2)[nH]c2ccccc12)C(=O)O (stereo unspecified) | > 137 | 370 | 630 | 730 | 750 | > 100000 | > 137 | selectivity ratio [1]: 161 |
| O=C(CCC(CCC(=O)NC(Cc1c(-c2cccc(C(=O)O)c2)[nH]c2ccccc12)C(=O)O)(CCC(=O)NC(Cc1c(-c2cccc(C(=O)O)c2)[nH]c2ccccc12)C(=O)O)[N+](=O)[O-])NC(Cc1c(-c2cccc(C(=O)O)c2)[nH]c2ccccc12)C(=O)O (stereo unspecified) | > 6 | 990 | 1350 | 16000 | 64000 | > 100000 | > 6 | selectivity ratio [1]: > 73.4 |
| O=C(CCC(CCC(=O)NC(Cc1c(-c2ccccc2)[nH]c2ccccc12)C(=O)O)(CCC(=O)NC(Cc1c(-c2ccccc2)[nH]c2ccccc12)C(=O)O)[N+](=O)[O-])NC(Cc1c(-c2ccccc2)[nH]c2ccccc12)C(=O)O (stereo unspecified) | 4.4 | > 100000 | – | 19000 | > 83000 | 83000 | 4.4 | – |
| O=C(CCC(CCC(=O)NC(Cc1c(-c2ccc([N+](=O)[O-])cc2)[nH]c2ccccc12)C(=O)O)(CCC(=O)NC(Cc1c(-c2ccc([N+](=O)[O-])cc2)[nH]c2ccccc12)C(=O)O)[N+](=O)[O-])NC(Cc1c(-c2ccc([N+](=O)[O-])cc2)[nH]c2ccccc12)C(=O)O (stereo unspecified) | > 2 | 28800 | 58200 | 41000 | 43000 | > 100000 | > 2 | – |
| O=C(CCC(CCC(=O)N[C@H](Cc1c[nH]c2ccccc12)C(=O)O)(CCC(=O)N[C@H](Cc1c[nH]c2ccccc12)C(=O)O)NC(=O)CCOCC(COCCC(=O)NC(CCC(=O)N[C@H](Cc1c[nH]c2ccccc12)C(=O)O)(CCC(=O)N[C@H](Cc1c[nH]c2ccccc12)C(=O)O)CCC(=O)N[C@H](Cc1c[nH]c2ccccc12)C(=O)O)(COCCC(=O)NC(CCC(=O)N[C@H](Cc1c[nH]c2ccccc12)C(=O)O)(CCC(=O)N[C@H](Cc1c[nH]c2ccccc12)C(=O)O)CCC(=O)N[C@H](Cc1c[nH]c2ccccc12)C(=O)O)COCCC(=O)NC(CCC(=O)N[C@H](Cc1c[nH]c2ccccc12)C(=O)O)(CCC(=O)N[C@H](Cc1c[nH]c2ccccc12)C(=O)O)CCC(=O)N[C@H](Cc1c[nH]c2ccccc12)C(=O)O)N[C@H](Cc1c[nH]c2ccccc12)C(=O)O | > 43 | 280 to 300 | 500 | 2300 | 6600 | > 100000 | > 43 | Activity (Enterovirus A71 [8]): 100%; Activity (Enterovirus A71 [9]): 100%; EC50 (Enterovirus A71 [10]): 1990 nM; Activity (RD [11]): Non-Toxic; EC50 (Enterovirus A71 [12]): 1.1 nM; EC50 (Enterovirus A71 [13]): 4710 nM; Activity (RD [14]): Non-Toxic; Activity (Enterovirus A71 [15]): 100%; Activity (Enterovirus A71 [16]): 100%; Activity (Enterovirus A71 [17]): 100%; EC50 (Enterovirus A71 [18]): 0.4 nM; EC50 (Enterovirus A71 [19]): 8930 nM; EC50 (Enterovirus A71 [20]): 0.2 nM; EC50 (Enterovirus A71 [21]): 0.2 nM |
| O=C(CCC(CCC(=O)NC(Cc1c(-c2ccc(C(F)(F)F)cc2)[nH]c2ccccc12)C(=O)O)(CCC(=O)NC(Cc1c(-c2ccc(C(F)(F)F)cc2)[nH]c2ccccc12)C(=O)O)[N+](=O)[O-])NC(Cc1c(-c2ccc(C(F)(F)F)cc2)[nH]c2ccccc12)C(=O)O (stereo unspecified) | > 4 | > 78900 | – | 26000 | 68000 | > 100000 | > 4 | – |
| O=C(CCOCC(COCCC(=O)NC(Cc1c(-c2cc(C(=O)O)cc(C(=O)O)c2)[nH]c2ccccc12)C(=O)O)(COCCC(=O)NC(Cc1c(-c2cc(C(=O)O)cc(C(=O)O)c2)[nH]c2ccccc12)C(=O)O)COCCC(=O)NC(Cc1c(-c2cc(C(=O)O)cc(C(=O)O)c2)[nH]c2ccccc12)C(=O)O)NC(Cc1c(-c2cc(C(=O)O)cc(C(=O)O)c2)[nH]c2ccccc12)C(=O)O (stereo unspecified) | – | 40 to 109 | 160 | – | 20 | > 100000 | – | Activity (Enterovirus A71 [8]): 100%; Activity (Enterovirus A71 [9]): 100%; IC50 [22]: 211 nM; inhibition [23]: Dose-dependent effect; Activity [24]: Active; EC50 (Enterovirus A71 [10]): 900 nM; Activity (HeLa): Active; Activity (RD [11]): Non-Toxic; Activity [25]: Dose-dependent effect; EC50 (Enterovirus A71 [13]): 200 nM; Activity (RD [14]): Non-Toxic; Activity (Enterovirus A71 [15]): 100%; Activity (Enterovirus A71 [16]): 100%; Activity (Enterovirus A71 [17]): 100%; Activity [26]: Active; EC50 (Enterovirus A71 [19]): 300 nM |

Reference: ChEMBL document CHEMBL4321868, “Scaffold Simplification Strategy Leads to a Novel Generation of Dual Human Immunodeficiency Virus and Enterovirus-A71 Entry Inhibitors” (J Med Chem, 2020)
